From ChEMBL document CHEMBL3860043, “Non-Acidic Free Fatty Acid Receptor 4 Agonists with Antidiabetic Activity” (J Med Chem, 2016)
Converted amounts (≈) assume the structure as drawn. The source made the active and inactive calls. The calls are words filed in the database; no cut-off is given here.

Legend:
[1] = target: T1, Free fatty acid receptor 4 (Homo sapiens, UniProt Q5NUL3); experiment: Agonist activity at C-terminal YFP-tagged human FFA4 expressed in HEK293 cells in presence of coelentrazine h by BRET based beta-arrestin-2 interaction assay; type: cell-based
T1 sequence (Q5NUL3 whole entry): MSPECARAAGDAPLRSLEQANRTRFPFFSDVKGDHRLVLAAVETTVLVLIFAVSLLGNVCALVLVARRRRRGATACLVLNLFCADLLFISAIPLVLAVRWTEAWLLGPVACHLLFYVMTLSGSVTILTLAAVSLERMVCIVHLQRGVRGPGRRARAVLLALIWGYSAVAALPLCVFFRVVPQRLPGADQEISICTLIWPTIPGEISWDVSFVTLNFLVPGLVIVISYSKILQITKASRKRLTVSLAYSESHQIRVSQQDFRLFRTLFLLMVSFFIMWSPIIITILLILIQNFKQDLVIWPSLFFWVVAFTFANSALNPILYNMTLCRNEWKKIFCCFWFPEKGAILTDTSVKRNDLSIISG
Procedure, shortened: (§1)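 HEK293 cells co-transfected with C-terminal eYFP-fused human FFA4 and β-arrestin-2–Renilla luciferase; plated 24 h post-transfection, used 24 h later. After an HBSS wash, coelenterazine h (2.5 µM) for 15 min, with ligands present for the final 5 min, 37 °C. BRET taken as the 535/475 nm emission ratio. Efficacy relative to 100 µM reference agonist. Three-parameter sigmoidal fits; mean ± S.E. of 2-4 independent experiments.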

[2] = target: T2, Free fatty acid receptor 4 (Homo sapiens) (UniProt Q5NUL3); experiment: Agonist activity at C-terminal YFP-tagged human FFA4 expressed in HEK293 cells in presence of coelentrazine h by BRET based beta-arrestin-2 interaction assay relative to 100 uM […]; type: cell-based; procedure, shortened: as §1
T2 sequence (whole entry): T1 sequence (Q5NUL3 whole entry)

[3] = target: T3, Free fatty acid receptor 1 (Homo sapiens, UniProt O14842); experiment: Antagonist activity against human FFA1 expressed in human Flp-In T-REx293 cells assessed as as reduction in TUG424-induced response by Fura2-AM dye based calcium mobilization assay; type: functional, cell-based
Procedure, shortened: (§2)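 Flp-In T-REx 293 cells with inducible human FFA1, seeded at 50000 cells/well and induced with 100 ng/ml doxycycline after 3-4 h adherence. Next day loaded with Fura2-AM for 45 min, washed, then preincubated 15 min in HBSS with test ligand before 300 nM agonist challenge. Fura2 340:380 ratio change read at 510 nm emission. Inhibition expressed as % reduction of the agonist response.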

[4] = target: T3, Free fatty acid receptor 1; experiment: Antagonist activity against human FFA1 expressed in human Flp-In T-REx293 cells assessed as as reduction in 300 nM TUG424-induced response by Fura2-AM dye based calcium mobilization assay relative to untreated control; type: functional, cell-based; procedure, shortened: as §2
[5] = target: T1, Free fatty acid receptor 4; experiment: Agonist activity at human FFA4 expressed in human Flp-In T-REx293 cells by Fura2-AM dye based calcium mobilization assay; type: functional, cell-based
Procedure, shortened: (§3)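 Flp-In T-REx 293 cells with doxycycline-inducible human FFA4 seeded at 50000 cells/well and induced overnight with 100 ng/ml doxycycline. Loaded with Fura2-AM for 45 min, washed three times in HBSS, equilibrated 15 min, then ligand added. Emission at 510 nm with 340/380 nm excitation; response is the change in 340:380 ratio. Efficacy relative to 100 µM reference agonist; 2-4 independent experiments, sigmoidal fits.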

[6] = target: T2, Free fatty acid receptor 4 (Homo sapiens); experiment: Agonist activity at human FFA4 expressed in human Flp-In T-REx293 cells by Fura2-AM dye based calcium mobilization assay relative to 100 uM […]; type: functional, cell-based; procedure, shortened: as §3
[7] = Lipophilicity, log D of the compound at pH 7.4; type: physicochemical; details: buffer
[8] = Solubility in PBS buffer; type: physicochemical
[9] = target: T4, Free fatty acid receptor 4 (Mus musculus, UniProt Q7TMA4); experiment: Agonist activity mouse FFA4 by Gq-dependent calcium mobilization assay; type: functional
T4 sequence (Q7TMA4 whole entry): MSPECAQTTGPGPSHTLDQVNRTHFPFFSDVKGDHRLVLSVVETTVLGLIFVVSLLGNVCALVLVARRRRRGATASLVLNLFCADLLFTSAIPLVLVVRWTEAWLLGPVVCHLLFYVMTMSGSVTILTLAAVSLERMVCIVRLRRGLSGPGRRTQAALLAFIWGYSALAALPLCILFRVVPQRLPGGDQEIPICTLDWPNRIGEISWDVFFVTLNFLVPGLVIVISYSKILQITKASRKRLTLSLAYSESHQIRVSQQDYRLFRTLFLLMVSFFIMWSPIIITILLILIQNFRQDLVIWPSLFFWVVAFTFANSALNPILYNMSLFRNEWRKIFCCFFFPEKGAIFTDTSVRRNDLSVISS

[10] = test system: Mus musculus; experiment: Reduction in plasma glucose level in mouse at 10 mg/kg, po dosed 15 mins before oral glucose challenge by OGTT method; type: functional, organism-based
Procedure, shortened: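 Mice fasted 5 h and given compound orally at 10 mg/kg, 15 min before an oral glucose load of 3 g/kg. Tail-tip blood sampled under local anesthetic 30 min before and immediately before the load, and at 30, 60, 90, 120 and 180 min after it. Glucose measured in duplicate by glucose oxidase colorimetric assay; n=6 mice per group.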

[11] = target: T3, Free fatty acid receptor 1; experiment: Antagonist activity against human FFA1 expressed in human Flp-In T-REx293 cells assessed as as reduction in TUG770-induced response by Fura2-AM dye based calcium mobilization assay; type: functional, cell-based
Procedure, shortened: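 Antagonism measured in FFA1 Ca2+ mobilization with 20 nM TUG-770 as the stimulating agonist. Test ligand preincubated 15 min in HBSS before agonist addition. Read-out is the change in Fura2 340:380 ratio at 510 nm emission.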

[12] = Solubility in FaSSIF solution; type: physicochemical

T3 sequence (O14842 whole entry): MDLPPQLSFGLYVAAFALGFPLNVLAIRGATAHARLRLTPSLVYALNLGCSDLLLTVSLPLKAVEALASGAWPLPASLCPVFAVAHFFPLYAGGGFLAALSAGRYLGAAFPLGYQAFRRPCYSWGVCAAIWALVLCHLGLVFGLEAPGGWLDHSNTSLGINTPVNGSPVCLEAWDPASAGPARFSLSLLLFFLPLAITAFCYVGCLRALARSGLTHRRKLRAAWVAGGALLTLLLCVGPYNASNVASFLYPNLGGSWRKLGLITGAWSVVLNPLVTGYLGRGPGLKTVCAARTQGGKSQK

SMILES	EC50 ([1]; read-out: pEC50 (converted))	Emax [2]	IC50 [3]	Imax [4]	EC50 [5]	Emax [6]	also measured
N#CCc1cccc(Oc2cc(F)cc(N3Cc4ccccc4S3(=O)=O)c2)c1	5250 nM	57%	20000 nM	44%	–	–	–
O=S(=O)(Nc1cc(F)cc(Oc2cccnc2)c1)c1ccc(F)cc1	16600 nM	39%	–	–	–	–	–
O=S1(=O)c2ccccc2CN1c1cc(F)cc(Oc2ccccc2)c1	234 nM	101%	3890 nM	47%	380 nM	78%	EC50 [1]: < 10000 nM
Cc1ccc(S(=O)(=O)Nc2ccc(Oc3ccccc3)cc2)cc1	–	–	10000 nM	100%	–	–	–
Cc1ccccc1Oc1cc(F)cc(N2Cc3ccccc3S2(=O)=O)c1	2690 nM	42%	44700 nM	71%	–	–	–
N#Cc1ccccc1Oc1cc(F)cc(N2Cc3ccccc3S2(=O)=O)c1	16200 nM	76%	> 100000 nM	–	–	–	–
O=S1(=O)c2ccccc2CN1c1cc(F)cc(Oc2ccncc2)c1	1260 nM	97%	> 100000 nM	–	1700 nM	120%	–
O=S1(=O)c2ccccc2CN1c1cccc(Oc2ccccn2)c1	1550 nM	102%	> 100000 nM	–	1020 nM	93%	–
O=S1(=O)c2ccccc2CN1c1cc(F)cc(OCc2ccccc2)c1	> 100000 nM	–	2450 nM	36%	–	–	–
N#Cc1cccc(Oc2cc(F)cc(N3Cc4ccccc4S3(=O)=O)c2)c1	5750 nM	83%	3390 nM	52%	–	–	–
Cc1ccc(Oc2cc(F)cc(N3Cc4ccccc4S3(=O)=O)c2)cc1	437 nM	91%	2880 nM	52%	1100 nM	38%	–
CCCCc1ccc(NS(=O)(=O)c2ccc(F)cc2)cc1	5370 nM	76%	8130 nM	68%	–	–	–
COc1ccc(S(=O)(=O)Nc2c(C)cc(C)cc2C)cc1	490 nM	82%	–	–	–	–	–
O=S1(=O)c2ccccc2CN1c1cccc(Oc2ccccc2)c1	245 nM	95%	174 nM	39%	209 nM	105%	–
O=S1(=O)c2ccccc2CN1c1cc(F)cc(Oc2cccnc2)c1	437 nM	107%	> 100000 nM	–	302 nM	115%	logD [7]: 3.12; solubility [8]: 11 µM (≈ 3.92 µg/mL); EC50 [9]: 83.2 nM; Activity [10]: Active
O=S1(=O)c2ccccc2CN1c1cc(Cl)cc(Oc2ccccn2)c1	138 nM	113%	–	–	38.9 nM	78%	EC50 ([1]; read-out: EC50): 40 nM; IC50 [11]: > 100000 nM; solubility [8]: 0.1 µM (≈ 0.0373 µg/mL); solubility [12]: 0.9 µM (≈ 0.336 µg/mL); EC50 [9]: 72.4 nM
CN(c1ccc(Oc2ccccc2)cc1)S(=O)(=O)c1ccc(F)cc1	–	–	10700 nM	57%	–	–	–
Cc1cccc(Oc2cc(F)cc(N3Cc4ccccc4S3(=O)=O)c2)c1	2630 nM	87%	25100 nM	51%	4470 nM	14%	–
O=S(=O)(Nc1ccc(Oc2ccccc2)cc1)c1ccc(F)cc1	3550 nM	52%	12900 nM	95%	–	–	–
O=C1c2ccccc2C(=O)N1c1cc(F)cc(Oc2cccnc2)c1	5010 nM	45%	–	–	–	–	–
N#Cc1ccc(Oc2cc(F)cc(N3Cc4ccccc4S3(=O)=O)c2)cc1	1660 nM	87%	617 nM	43%	2340 nM	29%	–
